The target of assay [1] is T1, Beta-secretase 1 (Homo sapiens, UniProt P56817). Nature of the assay: Inhibition of human BACE1 at 50 uM by FRET assay. The method in brief:
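FRET assay kit for BACE-1 activity, run per a previously described protocol; each compound was tested at 50 µM as the initial screening concentration; percent inhibition is given as the mean of duplicate measurements.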

In assay [2] the target is T1, Beta-secretase 1. In words: Inhibition of human BACE1 by FRET assay. The method in brief:
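IC50 values were measured against BACE-1 with a FRET assay kit following an earlier-described protocol; values are means of duplicate measurements.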

Each structure is given as a SMILES string.

The values that follow come from ChEMBL document CHEMBL1268833, “Molecular docking and structure-activity relationship studies on benzothiazole based non-peptidic BACE-1 inhibitors” (Bioorg Med Chem Lett, 2010).

T1 sequence (P56817 whole entry): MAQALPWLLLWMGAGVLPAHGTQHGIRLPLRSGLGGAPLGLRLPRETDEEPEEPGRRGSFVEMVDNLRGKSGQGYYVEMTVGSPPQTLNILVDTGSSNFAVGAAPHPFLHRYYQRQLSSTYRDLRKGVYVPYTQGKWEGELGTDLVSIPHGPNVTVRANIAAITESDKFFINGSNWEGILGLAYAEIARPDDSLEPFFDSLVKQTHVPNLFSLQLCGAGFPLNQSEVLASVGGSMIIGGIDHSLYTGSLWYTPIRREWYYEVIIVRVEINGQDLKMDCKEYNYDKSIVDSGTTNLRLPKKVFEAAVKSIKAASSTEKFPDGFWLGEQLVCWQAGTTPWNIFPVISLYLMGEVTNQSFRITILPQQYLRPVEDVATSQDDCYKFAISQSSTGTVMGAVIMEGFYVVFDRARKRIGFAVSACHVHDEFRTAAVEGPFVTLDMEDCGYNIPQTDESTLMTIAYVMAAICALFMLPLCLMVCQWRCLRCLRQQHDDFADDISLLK

For `O=C(CSc1nc2ccc(Nc3nc(N4CCCC4)nc(N4CCCC4)n3)cc2s1)c1ccccc1`, the inhibition (in general, the percentage by which the read-out fell short of the control) at Beta-secretase 1 [1] amounted to 93%. Besides, half-maximal inhibition on Beta-secretase 1 [2] (IC50) was put at 20 µM.

The compound `O=C(CSc1nc2ccc(Nc3nc(N4CCOCC4)nc(N4CCOCC4)n3)cc2s1)NCCOc1ccccc1` showed an inhibition against Beta-secretase 1 [1] of 0%.

As to `CCOC(=O)CSc1nc2ccc(Nc3nc(N4CCCC4)nc(N4CCCC4)n3)cc2s1`, the inhibition at Beta-secretase 1 [1] came out at 100%. The IC50 – broadly, the concentration at which inhibition is half-maximal – against Beta-secretase 1 [2] is 1.77 µM.

Consider `Cc1cc(C)c(NC(=O)CSc2nc3ccc(Nc4nc(N5CCOCC5)nc(N5CCOCC5)n4)cc3s2)c(C)c1`, for which, at Beta-secretase 1 [1], the inhibition was found to be 82%. This compound also had an IC50 on Beta-secretase 1 [2] greater than 50 µM.

`CCOc1ccc(NC(=O)CSc2nc3ccc(Nc4nc(N5CCOCC5)nc(N5CCOCC5)n4)cc3s2)cc1` registered an inhibition against Beta-secretase 1 [1] of 100%. For the same compound, the IC50 against Beta-secretase 1 [2] was greater than 50 µM.

`O=C(CSc1nc2ccc(Nc3nc(N4CCOCC4)nc(N4CCOCC4)n3)cc2s1)N1CCOCC1` displayed an inhibition against Beta-secretase 1 [1] of 16%.

`O=C(CSc1nc2ccc(Nc3nc(N4CCCCC4)nc(N4CCCCC4)n3)cc2s1)Nc1ccccc1`: the inhibition on Beta-secretase 1 [1] was determined as 58%. The compound further gave a half-maximal inhibitory concentration (IC50) against Beta-secretase 1 [2] greater than 50 µM.

`O=C(CSc1nc2ccc(Nc3nc(N4CCOCC4)nc(N4CCOCC4)n3)cc2s1)Nc1ccccc1Cl`: the inhibition against Beta-secretase 1 [1] turned out to be 50%. This compound also registered an IC50 against Beta-secretase 1 [2] of 50 µM.

Take `Cc1cccc(NC(=O)CSc2nc3ccc(Nc4nc(N5CCCC5)nc(N5CCCC5)n4)cc3s2)c1C`: the inhibition on Beta-secretase 1 [1] was found to be 100%. At Beta-secretase 1 [2], the IC50 worked out at 2.83 µM.

As to `O=C(CSc1nc2ccc(Nc3nc(N4CCOCC4)nc(N4CCOCC4)n3)cc2s1)Nc1cccc(C(F)(F)F)c1`, the inhibition at Beta-secretase 1 [1] stood at 0%.

Compound `O=C(CSc1nc2ccc(Nc3nc(N4CCCC4)nc(N4CCCC4)n3)cc2s1)Nc1ccccc1` displayed an inhibition against Beta-secretase 1 [1] of 100%. This compound also showed an IC50 at Beta-secretase 1 [2] of 0.12 µM.

`COc1ccc(OC)c(NC(=O)CSc2nc3ccc(Nc4nc(N5CCCCC5)nc(N5CCCCC5)n4)cc3s2)c1` came in with an inhibition against Beta-secretase 1 [1] of 73%. The compound also displayed an IC50 against Beta-secretase 1 [2] of 18 µM.

Consider `O=C(CSc1nc2ccc(Nc3nc(N4CCOCC4)nc(N4CCOCC4)n3)cc2s1)NCc1ccccc1`, for which the inhibition on Beta-secretase 1 [1] came out at 50%. For the same compound, the IC50 on Beta-secretase 1 [2] turned out to be 50 µM.

For the compound `Cc1ccccc1NC(=O)CSc1nc2ccc(Nc3nc(N4CCOCC4)nc(N4CCOCC4)n3)cc2s1`, the inhibition against Beta-secretase 1 [1] was 0.5%.

On to `CCOC(=O)CSc1nc2ccc(Nc3nc(N4CCOCC4)nc(N4CCOCC4)n3)cc2s1`, for which the inhibition at Beta-secretase 1 [1] stood at 42%.

`O=C(CSc1nc2ccc(Nc3nc(N4CCCC4)nc(N4CCCC4)n3)cc2s1)NCCOc1ccccc1` showed an inhibition at Beta-secretase 1 [1] of 88%. 3 µM corresponded to half-maximal inhibition at Beta-secretase 1 [2] (IC50).

Take `Cc1ccc(CNC(=O)CSc2nc3ccc(Nc4nc(N5CCOCC5)nc(N5CCOCC5)n4)cc3s2)cc1`: the inhibition at Beta-secretase 1 [1] came out at 0%.

Turning to `CCOc1ccc(NC(=O)CSc2nc3ccc(Nc4nc(N5CCCCC5)nc(N5CCCCC5)n4)cc3s2)cc1`, the inhibition against Beta-secretase 1 [1] worked out at 77%. The same compound yielded an IC50 against Beta-secretase 1 [2] of 17.2 µM.

`O=C(CSc1nc2ccc(Nc3nc(N4CCCC4)nc(N4CCCC4)n3)cc2s1)NCc1ccco1` had an inhibition against Beta-secretase 1 [1] of 87%. Half-maximal inhibition at Beta-secretase 1 [2] (IC50) was put at 0.69 µM.

Consider `O=C(CSc1nc2ccc(Nc3nc(N4CCCC4)nc(N4CCCC4)n3)cc2s1)NCc1ccccc1`, for which the inhibition against Beta-secretase 1 [1] came out at 83%. Half-maximal inhibition at Beta-secretase 1 [2] (IC50) required 1.7 µM.

At Beta-secretase 1 [1], `O=C(CSc1nc2ccc(Nc3nc(N4CCOCC4)nc(N4CCOCC4)n3)cc2s1)N1c2ccccc2CCc2ccccc21` displayed an inhibition of 100%. Further, the IC50 on Beta-secretase 1 [2] was determined as 14.7 µM.

As to `O=C(CSc1nc2ccc(Nc3nc(N4CCCCC4)nc(N4CCCCC4)n3)cc2s1)c1ccc(F)cc1`, on Beta-secretase 1 [1], the inhibition was determined as 80%. On Beta-secretase 1 [2], the IC50 is 20 µM.
